Results reported in ChEMBL document CHEMBL5653631, “A Potent and Selective ULK1 Inhibitor Suppresses Autophagy and Sensitizes Cancer Cells to Nutrient Stress” (iScience, 2018).
Each block holds one compound with its values, some of them ahead of it.

What was measured:
[1] = molecular target: T1, Serine/threonine-protein kinase Sgk3 (Homo sapiens) (UniProt Q96BR1); test: Inhibition of human recombinant SGK3 at 500 nM in presence of ATP by radiometric assay relative to control
T1 sequence (whole entry): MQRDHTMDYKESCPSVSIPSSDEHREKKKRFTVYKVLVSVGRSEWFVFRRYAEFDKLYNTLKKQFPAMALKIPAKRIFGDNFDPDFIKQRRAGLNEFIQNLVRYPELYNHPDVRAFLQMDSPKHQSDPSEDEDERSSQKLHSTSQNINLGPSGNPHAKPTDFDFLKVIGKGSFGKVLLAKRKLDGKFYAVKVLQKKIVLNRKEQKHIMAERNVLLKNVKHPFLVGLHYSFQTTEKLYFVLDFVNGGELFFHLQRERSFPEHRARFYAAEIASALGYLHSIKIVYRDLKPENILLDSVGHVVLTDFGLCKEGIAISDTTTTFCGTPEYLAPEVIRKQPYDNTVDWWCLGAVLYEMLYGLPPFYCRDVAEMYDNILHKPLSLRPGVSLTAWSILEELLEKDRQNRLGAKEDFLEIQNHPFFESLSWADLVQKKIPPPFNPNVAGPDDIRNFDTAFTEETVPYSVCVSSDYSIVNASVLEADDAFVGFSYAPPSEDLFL

[2] = molecular target: T2, Serine/threonine-protein kinase DCLK3 (Homo sapiens) (UniProt Q9C098); test: Inhibition of human recombinant DCAMKL3 at 500 nM in presence of ATP by radiometric assay relative to control
T2 sequence (whole entry): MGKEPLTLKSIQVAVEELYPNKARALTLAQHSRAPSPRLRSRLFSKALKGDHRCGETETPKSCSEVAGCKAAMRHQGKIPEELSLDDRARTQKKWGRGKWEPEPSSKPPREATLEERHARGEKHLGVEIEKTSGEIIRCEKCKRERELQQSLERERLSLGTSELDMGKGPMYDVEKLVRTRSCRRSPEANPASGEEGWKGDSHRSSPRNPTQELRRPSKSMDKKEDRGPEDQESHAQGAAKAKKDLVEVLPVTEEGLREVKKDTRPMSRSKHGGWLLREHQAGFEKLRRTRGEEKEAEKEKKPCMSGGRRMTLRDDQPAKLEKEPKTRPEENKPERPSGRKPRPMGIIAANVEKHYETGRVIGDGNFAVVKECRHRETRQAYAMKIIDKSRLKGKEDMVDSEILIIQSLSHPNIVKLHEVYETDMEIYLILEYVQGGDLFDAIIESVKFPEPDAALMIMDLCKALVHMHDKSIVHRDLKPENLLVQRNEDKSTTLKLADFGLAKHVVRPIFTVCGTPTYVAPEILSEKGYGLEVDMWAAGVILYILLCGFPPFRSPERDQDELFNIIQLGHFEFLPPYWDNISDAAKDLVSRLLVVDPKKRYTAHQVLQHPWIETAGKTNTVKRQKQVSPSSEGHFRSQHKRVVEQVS

[3] = molecular target: T3, cGMP-dependent protein kinase 1 (Homo sapiens) (UniProt Q13976); test: Inhibition of human recombinant PKG1 at 500 nM in presence of ATP by radiometric assay relative to control
T3 sequence (whole entry): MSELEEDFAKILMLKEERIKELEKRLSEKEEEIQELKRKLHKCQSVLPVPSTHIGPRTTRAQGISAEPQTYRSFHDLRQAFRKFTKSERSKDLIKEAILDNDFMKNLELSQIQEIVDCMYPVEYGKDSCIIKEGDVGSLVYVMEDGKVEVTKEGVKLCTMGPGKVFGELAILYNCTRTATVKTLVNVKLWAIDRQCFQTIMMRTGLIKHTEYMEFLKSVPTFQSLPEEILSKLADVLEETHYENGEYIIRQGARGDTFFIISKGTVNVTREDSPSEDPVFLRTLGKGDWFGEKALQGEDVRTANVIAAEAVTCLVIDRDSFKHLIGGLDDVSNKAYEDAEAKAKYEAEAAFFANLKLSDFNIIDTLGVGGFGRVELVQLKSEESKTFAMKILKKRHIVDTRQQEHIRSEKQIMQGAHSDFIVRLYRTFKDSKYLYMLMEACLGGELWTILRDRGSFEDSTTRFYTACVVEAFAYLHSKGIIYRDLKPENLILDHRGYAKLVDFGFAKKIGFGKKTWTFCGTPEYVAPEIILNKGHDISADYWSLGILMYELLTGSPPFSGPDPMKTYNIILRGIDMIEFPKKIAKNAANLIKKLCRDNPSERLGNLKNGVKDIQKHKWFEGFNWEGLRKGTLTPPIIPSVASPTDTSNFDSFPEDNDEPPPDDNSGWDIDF

[4] = molecular target: RAC-gamma serine/threonine-protein kinase (Homo sapiens) (UniProt Q9Y243); test: Inhibition of human recombinant AKT3 at 15 nM in presence of ATP by radiometric assay relative to control
Procedure, shortened: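 Panel of 327 recombinant human kinases in radiometric activity assays, each screened in duplicate at a single inhibitor concentration; percent activity remaining relative to vehicle control, percent inhibition taken as 100 minus activity remaining.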

[5] = molecular target: Tyrosine-protein kinase BTK (Homo sapiens) (UniProt Q06187); test: Inhibition of human recombinant BTK at 40 nM related to control ULK1
[6] = molecular target: Platelet-derived growth factor receptor beta (Homo sapiens) (UniProt P09619); test: Inhibition of human recombinant PDGFRb at 40 nM related to control ULK1
[7] = molecular target: Ribosomal protein S6 kinase alpha-4 (Homo sapiens) (UniProt O75676); test: Inhibition of human recombinant MSK2 at 40 nM in presence of ATP by radiometric assay relative to control
Chain of Ribosomal protein S6 kinase alpha-4 (Homo sapiens) (O75676 whole entry, looked up): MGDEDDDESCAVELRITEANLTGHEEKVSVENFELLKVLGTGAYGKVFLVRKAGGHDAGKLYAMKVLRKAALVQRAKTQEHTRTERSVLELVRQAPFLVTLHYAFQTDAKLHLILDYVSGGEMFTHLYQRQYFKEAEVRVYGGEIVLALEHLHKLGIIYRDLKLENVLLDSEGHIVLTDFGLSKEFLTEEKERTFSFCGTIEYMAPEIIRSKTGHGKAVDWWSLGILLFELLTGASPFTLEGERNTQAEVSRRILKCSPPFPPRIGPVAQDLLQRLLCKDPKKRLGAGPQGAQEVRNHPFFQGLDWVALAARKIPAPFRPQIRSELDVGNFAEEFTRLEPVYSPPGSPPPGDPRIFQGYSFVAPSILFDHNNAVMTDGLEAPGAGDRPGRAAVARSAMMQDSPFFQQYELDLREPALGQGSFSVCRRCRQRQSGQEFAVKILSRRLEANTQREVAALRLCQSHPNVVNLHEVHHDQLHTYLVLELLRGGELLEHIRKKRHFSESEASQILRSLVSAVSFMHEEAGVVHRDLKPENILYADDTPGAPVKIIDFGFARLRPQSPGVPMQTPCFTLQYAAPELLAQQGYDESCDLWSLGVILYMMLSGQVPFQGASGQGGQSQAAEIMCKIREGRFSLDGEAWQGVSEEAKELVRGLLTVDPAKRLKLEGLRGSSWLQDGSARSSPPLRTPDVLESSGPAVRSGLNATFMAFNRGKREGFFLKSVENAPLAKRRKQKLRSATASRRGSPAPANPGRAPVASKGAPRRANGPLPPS

Chain of Tyrosine-protein kinase BTK (Homo sapiens) (Q06187 whole entry): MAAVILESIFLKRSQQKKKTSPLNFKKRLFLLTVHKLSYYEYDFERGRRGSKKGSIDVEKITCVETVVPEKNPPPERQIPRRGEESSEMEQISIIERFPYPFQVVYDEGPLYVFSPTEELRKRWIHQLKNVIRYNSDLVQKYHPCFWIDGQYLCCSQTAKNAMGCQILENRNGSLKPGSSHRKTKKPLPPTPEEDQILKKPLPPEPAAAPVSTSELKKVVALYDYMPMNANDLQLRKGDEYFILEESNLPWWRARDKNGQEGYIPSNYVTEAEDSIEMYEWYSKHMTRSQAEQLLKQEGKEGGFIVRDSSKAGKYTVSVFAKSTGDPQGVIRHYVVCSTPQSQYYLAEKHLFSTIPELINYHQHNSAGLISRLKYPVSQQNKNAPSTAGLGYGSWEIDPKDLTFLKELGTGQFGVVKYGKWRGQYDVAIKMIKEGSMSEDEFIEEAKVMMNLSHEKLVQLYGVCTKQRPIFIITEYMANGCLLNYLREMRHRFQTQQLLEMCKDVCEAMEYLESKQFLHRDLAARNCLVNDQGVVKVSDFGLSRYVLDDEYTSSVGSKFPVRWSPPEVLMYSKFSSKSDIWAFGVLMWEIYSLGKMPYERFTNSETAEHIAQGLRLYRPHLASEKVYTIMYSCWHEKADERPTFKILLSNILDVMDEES
Chain of RAC-gamma serine/threonine-protein kinase (Homo sapiens) (Q9Y243 whole entry): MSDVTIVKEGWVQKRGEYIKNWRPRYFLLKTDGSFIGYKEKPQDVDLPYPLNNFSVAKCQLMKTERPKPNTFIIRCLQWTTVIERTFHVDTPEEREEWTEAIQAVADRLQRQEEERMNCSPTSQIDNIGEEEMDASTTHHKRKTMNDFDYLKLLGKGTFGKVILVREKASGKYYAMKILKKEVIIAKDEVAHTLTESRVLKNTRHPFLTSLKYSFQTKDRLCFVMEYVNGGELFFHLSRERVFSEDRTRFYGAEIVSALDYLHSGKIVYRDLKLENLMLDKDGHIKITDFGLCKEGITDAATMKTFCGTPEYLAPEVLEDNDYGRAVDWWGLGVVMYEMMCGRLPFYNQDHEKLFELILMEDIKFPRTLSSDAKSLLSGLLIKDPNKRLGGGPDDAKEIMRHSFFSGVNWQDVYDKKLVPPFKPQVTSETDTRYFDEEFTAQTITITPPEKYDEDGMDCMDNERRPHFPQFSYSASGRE
Chain of Platelet-derived growth factor receptor beta (Homo sapiens) (P09619 whole entry): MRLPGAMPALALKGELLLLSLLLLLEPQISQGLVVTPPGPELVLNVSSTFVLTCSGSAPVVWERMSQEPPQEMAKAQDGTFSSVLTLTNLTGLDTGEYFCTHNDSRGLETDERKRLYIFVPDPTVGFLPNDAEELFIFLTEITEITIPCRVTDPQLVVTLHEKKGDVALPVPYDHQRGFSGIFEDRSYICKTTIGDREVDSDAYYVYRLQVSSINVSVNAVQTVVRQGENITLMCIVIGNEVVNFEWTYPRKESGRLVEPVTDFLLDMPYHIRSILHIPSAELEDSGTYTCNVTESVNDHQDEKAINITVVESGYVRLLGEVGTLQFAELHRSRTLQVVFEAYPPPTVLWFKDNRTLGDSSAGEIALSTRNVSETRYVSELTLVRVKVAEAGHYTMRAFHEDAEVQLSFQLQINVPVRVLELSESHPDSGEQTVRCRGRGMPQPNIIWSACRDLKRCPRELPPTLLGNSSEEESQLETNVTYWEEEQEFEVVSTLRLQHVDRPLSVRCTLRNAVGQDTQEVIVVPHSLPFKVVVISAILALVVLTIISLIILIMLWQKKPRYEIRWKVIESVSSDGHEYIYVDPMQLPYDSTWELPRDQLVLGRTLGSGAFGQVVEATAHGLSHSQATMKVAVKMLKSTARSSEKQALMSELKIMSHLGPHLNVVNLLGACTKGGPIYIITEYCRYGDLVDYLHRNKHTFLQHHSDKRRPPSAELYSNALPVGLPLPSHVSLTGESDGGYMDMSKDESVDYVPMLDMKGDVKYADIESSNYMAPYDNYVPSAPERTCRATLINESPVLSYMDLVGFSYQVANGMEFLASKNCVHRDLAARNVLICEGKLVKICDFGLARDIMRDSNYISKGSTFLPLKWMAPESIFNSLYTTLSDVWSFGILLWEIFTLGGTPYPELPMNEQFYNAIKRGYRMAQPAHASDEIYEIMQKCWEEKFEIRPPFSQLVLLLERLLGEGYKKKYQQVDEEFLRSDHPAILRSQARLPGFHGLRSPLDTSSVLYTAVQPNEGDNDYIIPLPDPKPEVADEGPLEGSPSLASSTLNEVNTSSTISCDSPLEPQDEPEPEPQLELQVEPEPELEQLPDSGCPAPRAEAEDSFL

inhibition [1]: 1% | inhibition [2]: 0% | inhibition [3]: 4%
Structure (SMILES): CNC(=O)c1ccccc1Oc1nc(Nc2cc(OC)c(OC)c(OC)c2)ncc1Br

inhibition [4]: 8%
Structure (SMILES): CC(C)[C@H](NC(=O)c1cc(-c2cnn3cc(-c4ccc(OCCN5CCCCC5)cc4)cnc23)cs1)C(F)(F)F

fold change (FC) [5]: 0 | fold change (FC) [6]: 0.07 | inhibition [7]: 0%
Structure (SMILES): O=C(N[C@@H](C1CC1)C(F)(F)F)c1cc(-c2cnn3cc(-c4ccc(F)cc4)cnc23)cs1
